Assay results gathered from unrelated publications.
Protocols differ between the studies behind these lines.
Target: STE20-like serine/threonine-protein kinase (SLK, Homo sapiens, UniProt Q9H2G2)

The inhibition of `COc1cc(Nc2ncc(F)c(Nc3ccc4c(n3)NC(=O)C(C)(C)O4)n2)cc(OC)c1OC` is reported as 100% (binding; 10 µM).
The inhibition of `Cn1cc(-c2cc(F)cc(N3CCn4c(cc5c4CCCC5)C3=O)c2CO)cc(Nc2ccc(N3CCN(C4COC4)CC3)cn2)c1=O` is reported as 4% (enzyme activity, inhibitor; 0.1 µM).
`Cn1cncc1[C@@](O)(COc1ccc(C#N)cc1-c1ccc(OC(F)(F)F)cc1)c1ccc(C#N)cc1` has a remaining binding of 100% (cell-free assay, competition with immobilised ligand; 1 µM).
`CC(C)(C)c1cc(C=C(C#N)C#N)cc(Br)c1O` has a remaining activity of 94.7% (enzyme activity, inhibitor; 0.5 µM).
With `N#CC1(c2ccccn2)CCN(Cc2cc(C(=O)O)c(=O)n3ccccc23)CC1` the remaining binding was 99% (cell-free assay, competition with immobilised ligand; 1 µM).
`Cn1cc(-c2cccc(N3CCc4c(sc5c4CC(C)(C)C5)C3=O)c2CO)cc(Nc2ccncn2)c1=O` gave an inhibition of 4% (enzyme activity, inhibitor; 1 µM).
With `Cc1nn(C)cc1-c1nc2c(N3CCN(Cc4ccc(Cl)cc4)CC3)c(Cl)cnc2[nH]1` the remaining binding was 100% (binding, competition with immobilised ligand; 1 µM).
`Nc1ncc(-c2nc(N3CCOCC3)nc(N3CCOCC3)n2)c(C(F)F)n1` gave a remaining binding of 24% (binding, competition with immobilised ligand; 10 µM).
For `COc1ncccc1-c1cnn2ccc(N3CCN(C(=O)OC(C)C)CC3)nc12`, the remaining binding was 100% (binding, competition with immobilised ligand; 1 µM).
`O=c1[nH]c2ccccc2n1C1CCN(Cc2ccc(-c3[nH]c4cc5ncnc5cc4nc3-c3ccccc3)cc2)CC1` has a remaining signal of 97.7% (cell-free assay; 0.5 µM).
